Legend:
[1] = Cytotoxicity against mouse RAW264.7 cells after 48 hrs by resazurin dye-based assay; type: cell-based
Summary of the method: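 RAW 264.7 cells seeded at 2 × 10⁴ per well in DMEM with 10% HIFBS and penicillin–streptomycin, 24 h preculture. Two-fold serial dilutions for 48 h at 37 °C, 5% CO₂. Resazurin (450 μM, 10 μL) added for 4 h in the dark, OD570/OD600 read. CC50 is the concentration reducing macrophage growth by 50%.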

Leishmania donovani [2] = test: Antileishmanial activity against Leishmania donovani MHOM/ET/67/HU3 intramacrophage amastigotes infected in mouse RAW264.7 cells after 48 hrs by SYBR green1 dye-based fluorescence assay; type: functional, organism-based; details: MHOM/ET/67/HU3, RAW264.7, 48 h
Summary of the method: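 RAW 264.7 macrophages (2 × 10⁴ per well, 24 h preculture) infected with axenic amastigotes at 16:1 parasite:macrophage for 24 h. Extracellular parasites then removed. Two-fold serial dilutions from 100 μM maximum in DMEM complete medium for 48 h. Cells lysed in Direct PCR Lysis Reagent with 3 freeze–thaw cycles and proteinase K 50 μg mL⁻¹ at 55 °C overnight. Extract mixed with SYBR Green I.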

Leishmania donovani [3] = test: Antileishmanial activity against Leishmania donovani MHOM/ET/67/HU3 axenic amastigotes after 72 hrs by resazurin dye-based assay; type: functional, organism-based; details: MHOM/ET/67/HU3, 72 h
[4] = Selectivity index, ratio of CC50 for mouse RAW264.7 cells to IC50 for Leishmania donovani MHOM/ET/67/HU3 intramacrophage amastigotes infected in mouse RAW264.7 cells; type: toxicity, cell-based; details: read-out: Ratio CC50/IC50
Summary of the method: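 Ratio of the RAW 264.7 CC₅₀ to the intramacrophage amastigote IC₅₀, both measured in this work.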

Row | SMILES | CC50 at 48 h [1] | IC50 (Leishmania donovani [2]) | IC50 (Leishmania donovani [3]) | selectivity ratio [4]
1 | CC1=CC(=O)/C(=C(/C)Nc2ccc3cnn(Cc4ccc(C)cc4)c3c2)C(=O)O1 | > 100 µM | > 100 µM | > 100 µM | 
2 | CC1=CC(=O)/C(=C(/C)Nc2ccc3cn(Cc4ccc(C)cc4)nc3c2)C(=O)O1 | > 100 µM | 57.4 µM | 49.6 µM | 
3 | CCn1ncc2cc(N/C(C)=C3\C(=O)C=C(C)OC3=O)ccc21 | > 100 µM | > 100 µM | > 100 µM | 
4 | CCn1cc2ccc(N/C(C)=C3\C(=O)C=C(C)OC3=O)cc2n1 | > 100 µM | > 100 µM | > 100 µM | 
5 | CCn1nc(Cl)c2ccc(N/C(C)=C3\C(=O)C=C(C)OC3=O)cc21 | 6.23 µM | 6.5 µM | 11 µM | 0.96
6 | C=CCn1ncc2ccc(N/C(C)=C3\C(=O)C=C(C)OC3=O)cc21 | > 100 µM | > 100 µM | > 100 µM | 
7 | C=CCn1ncc2cc(N/C(C)=C3\C(=O)C=C(C)OC3=O)ccc21 | > 100 µM | > 100 µM | > 100 µM | 
8 | C=CCn1nc(Cl)c2ccc(N/C(C)=C3\C(=O)C=C(C)OC3=O)cc21 | > 100 µM | > 100 µM | > 100 µM | 
9 | CC1=CC(=O)/C(=C(/C)Nc2ccc3c(Cl)n(Cc4ccc(C)cc4)nc3c2)C(=O)O1 | > 100 µM | > 100 µM | > 100 µM | 
10 | CC1=CC(=O)/C(=C(/C)Nc2ccc3cnn(C)c3c2)C(=O)O1 | > 100 µM | > 100 µM | > 100 µM | 
11 | CCn1cc2cc(N/C(C)=C3\C(=O)C=C(C)OC3=O)ccc2n1 | > 100 µM | > 100 µM | > 100 µM | 
12 | C=CCn1cc2ccc(N/C(C)=C3\C(=O)C=C(C)OC3=O)cc2n1 | > 100 µM | > 100 µM | > 100 µM | 
13 | CCn1nc2cc(N/C(C)=C3\C(=O)C=C(C)OC3=O)ccc2c1Cl | 6.25 µM | 2.25 µM | 2.48 µM | 2.77
14 | CC1=CC(=O)/C(=C(/C)Nc2ccc3c(cnn3C)c2)C(=O)O1 | > 100 µM | > 100 µM | > 100 µM | 
15 | CC1=CC(=O)/C(=C(/C)Nc2ccc3c(Cl)nn(Cc4ccc(C)cc4)c3c2)C(=O)O1 | > 100 µM | 49.9 µM | 62.6 µM | 
16 | CC1=CC(=O)/C(=C(/C)Nc2ccc3c(Cl)nn(C)c3c2)C(=O)O1 | > 100 µM | > 100 µM | > 100 µM | 
17 | CC1=CC(=O)/C(=C(/C)Nc2ccc3nn(C)cc3c2)C(=O)O1 | > 100 µM | > 100 µM | > 100 µM | 
18 | CC1=CC(=O)/C(=C(/C)Nc2ccc3c(Cl)n(C)nc3c2)C(=O)O1 | 6.26 µM | 3.25 µM | 11.9 µM | 1.92
19 | CCn1ncc2ccc(N/C(C)=C3\C(=O)C=C(C)OC3=O)cc21 | > 100 µM | > 100 µM | > 100 µM | 
20 | C[C@@H]1[C@H](O)[C@@H](C)/C=C/C=C/C=C/C=C/C=C/C=C/C=C/[C@H](O[C@@H]2O[C@H](C)[C@@H](O)[C@H](N)[C@@H]2O)C[C@@H]2O[C@](O)(C[C@@H](O)C[C@@H](O)[C@H](O)CC[C@@H](O)C[C@@H](O)CC(=O)O[C@H]1C)C[C@H](O)[C@H]2C(=O)O [AMPHOTERICIN B] | 4.23 µM | 0.115 µM |  | 
